Experiment [1] relates to Bel-7402. Description: Cell cycle arrest in human Bel7402 cells assessed as accumulation at G1 phase at 0.125 uM after 72 hrs by propidium iodide staining-based flow cytometric method (reference value: 39.28%). The format is functional. On the technique in general: A flow cytometer gives signals particle by particle.
Experiment [2] has as its system Bel-7402. Nature of the experiment: Upregulation of p53 level in human Bel7402 cells after 72 hrs by Western blot analysis. The format is functional, cell-based. The method, boiled down:
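Bel-7402 cells were treated for 72 h at the indicated concentrations (0.125–0.5 µM) and lysed. Lysates were cleared at 14,000 g for 10 min at 4 °C, and 25 µg protein per lane was run on 10% SDS-PAGE and transferred to nitrocellulose. Membranes were blocked in 5% milk, probed overnight at 4 °C with monoclonal antibodies, and detected by ECL. Densitometry was normalized to GAPDH.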

The subject of experiment [3] is Bel-7402. Nature of the experiment: Induction of apoptosis in human Bel7402 cells assessed as viable cells at 0.125 uM after 72 hrs by Annexin V-FITC/propidium iodide staining based flow cytometry (reference value: 82.48%). The experiment is classed as functional. To be noted: Bel-7402, 72 h, read-out: Activity.
Experiment [4] relates to Bel-7402. Description: Induction of apoptosis in human Bel7402 cells assessed as viable cells at 0.5 uM after 72 hrs by Annexin V-FITC/propidium iodide staining based flow cytometry (reference value: 82.48%). The experiment is classed as functional. As to conditions: Bel-7402, 72 h, read-out: Activity.
For experiment [5], the system named is Bel-7402. Description: Induction of apoptosis in human Bel7402 cells assessed as early apoptotic cells at 0.5 uM after 72 hrs by Annexin V-FITC/propidium iodide staining based flow cytometry (reference value: 1.65%). The format is functional.
The test system of experiment [6] is Bel-7402. Description: Induction of mitochondrial membrane depolarization in human Bel7402 cells assessed as cells with mitochondrial membrane potential loss at 0.125 uM after 24 to 48 hrs by JC-1 staining based flow cytometric analysis (reference value: 6.17%). The format is functional.
In experiment [7] the test system is Bel-7402. Description: Induction of mitochondrial membrane depolarization in human Bel7402 cells assessed as cells with mitochondrial membrane potential loss at 0.25 uM after 24 to 48 hrs by JC-1 staining based flow cytometric analysis (reference value: 6.17%). The experiment is classed as functional.
Experiment [8] relates to Bel-7402. Nature of the experiment: Induction of apoptosis in human Bel7402 cells assessed as late apoptotic cells at 0.125 uM after 72 hrs by Annexin V-FITC/propidium iodide staining based flow cytometry (reference value: 2.82%). The experiment is classed as functional.
Experiment [9] concerns Bel-7402. Nature of the experiment: Cell cycle arrest in human Bel7402 cells assessed as accumulation at S phase at 0.125 uM after 72 hrs by propidium iodide staining-based flow cytometric method (reference value: 37.02%). The format is functional.
Experiment [10] relates to Bel-7402. Description: Cell cycle arrest in human Bel7402 cells assessed as accumulation at G1 phase at 0.5 uM after 72 hrs by propidium iodide staining-based flow cytometric method (reference value: 39.28%). The experiment is classed as functional.
The test system of experiment [11] is Bel-7402. Description: Cell cycle arrest in human Bel7402 cells assessed as accumulation at G1 phase after 72 hrs by propidium iodide staining-based flow cytometric method. The format is functional.
Experiment [12] relates to Bel-7402. Nature of the experiment: Induction of apoptosis in human Bel7402 cells assessed as reduction in number of adherent cells at 0.125 to 0.25 uM after 48 hrs by Hoechst 33258 staining based fluorescent microscopic method. The experiment is classed as functional, cell-based. The method, boiled down: (§1)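 Bel-7402 cells were seeded and grown 24 h, treated at 0.125, 0.25 and 0.5 µM for 48 h, then harvested by mild trypsinization and washed in PBS. They were stained with Hoechst 33258 for 15 min at room temperature in the dark and examined by fluorescence microscopy with a DAPI filter. Untreated cells served as control.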

In experiment [13] the test system is Bel-7402. Description: Induction of mitochondrial membrane depolarization in human Bel7402 cells assessed as cells with mitochondrial membrane potential loss at 0.5 uM after 24 to 48 hrs by JC-1 staining based flow cytometric analysis (reference value: 6.17%). The experiment is classed as functional.
The test system of experiment [14] is Bel-7402. Nature of the experiment: Induction of apoptosis in human Bel7402 cells assessed as cell shrinkage at 0.125 to 0.25 uM after 48 hrs by Hoechst 33258 staining based fluorescent microscopic method. The format is functional. The method, boiled down: as §1
For experiment [15], the system named is Bel-7402. Nature of the experiment: Induction of apoptosis in human Bel7402 cells assessed as nuclear fragmentation at 0.5 uM after 48 hrs by Hoechst 33258 staining based fluorescent microscopic method. The experiment is classed as functional, cell-based. The method, boiled down:
as §1

The test system of experiment [16] is Bel-7402. Description: Induction of apoptosis in human Bel7402 cells assessed as rupture of cell membrane at 0.5 uM after 48 hrs by Hoechst 33258 staining based fluorescent microscopic method. The format is functional. In outline:
as §1

Structures are written as SMILES. Activity calls are given as the source filed them. The calls are words filed in the database; no cut-off is given here.

Regarding `C[C@H]1CCC/C=C/[C@@H]2C[C@H](O)C[C@H]2[C@H](OC(=O)c2ccc(N(CCCl)CCCl)cc2)/C=C/C(=O)O1`, the Activity with Bel-7402 [1] is 43.8%; in the experiment on Bel-7402 [2], “Dose-dependent effect”; in the experiment with Bel-7402 [5], 39.11%; in the experiment on Bel-7402 [6], 16.06%; in the experiment with Bel-7402 [7] it was 29.5%; in the experiment with Bel-7402 [8], 5.47%. The Activity was 36.28% with Bel-7402 [9], 58.17% in the experiment on Bel-7402 [10], “Dose-dependent effect” in the experiment with Bel-7402 [11] and 43.85% in the experiment with Bel-7402 [13]. Besides, in the experiment on Bel-7402 [3], the viability at 0.125 µM was found to be 80.6%. In the experiment on Bel-7402 [4], the viability at 0.5 µM amounted to 38.5%. Also, the result with Bel-7402 [12], in the experiment on Bel-7402 [14], in the experiment with Bel-7402 [15] and in the experiment with Bel-7402 [16] was Active.

Source of the values: ChEMBL document CHEMBL4196069 (Eur J Med Chem, 2018).
